Calls of active or inactive are those of the source. No cut-off for these calls is given here.
What was measured:
[1] = target: Epidermal growth factor receptor (Homo sapiens, UniProt P00533)
NCI-H1975 [2] = experiment: Cytotoxicity in human NCI-H1975 cells assessed as reduction in cell viability incubated for 96 hrs by MTS method; assay type: functional
[3] = target: Epidermal growth factor receptor (Homo sapiens, UniProt P00533, L858R/T790M)
HCC827 [4] = experiment: Cytotoxicity in human HCC827 cells assessed as reduction in cell viability incubated for 96 hrs by MTS method; assay type: functional
[5] = Oral bioavailability in rat at 20 mg/kg; assay type: ADME, organism-based; details: in vivo
Method in brief: (§1)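 Rat pharmacokinetics: single IV injection at 5 mg/kg or oral dosing at 20 mg/kg (23.6 mg/kg oral for one compound). Plasma parameters t1/2, CL, Vss, AUC(0-inf), Cmax, Tmax and oral bioavailability F were derived from the concentration–time profiles.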

HCC827 [6] = details: Homo sapiens
[7] = AUC (0 to infinity) in rat at 5 mg/kg, iv; assay type: ADME, organism-based; set-up: dose 5 mg/kg, time infinity, route intravenous; details: in vivo
[8] = Toxicity in athymic NU-Fox1nu nude mouse xenografted with human HCC827 cells assessed as induction of body weight loss at 20 mg/kg, po dosed via gavage for 5 days/week for 2 consecutive weeks; assay type: organism-based; details: in vivo, 120 h
Method in brief: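 Male athymic NU-Fox1nu nude mice, 6–8 weeks old, were inoculated subcutaneously at the left flank with 5x10^6 HCC827 (exon 19 Del E746_A750) cells. Oral gavage began at a mean tumor size of about 500 mm³, in 1% methylcellulose/0.5% Tween 80/98.5% water, once daily on days 1-5 and 8-12. Tumor volume (V = 0.5 a × b², caliper) and body weight were tracked.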

[9] = Half life in rat at 20 mg/kg, po; assay type: ADME, organism-based; details: in vivo
Method in brief: as §1

[10] = AUC (0 to infinity) in rat at 20 mg/kg, po; assay type: ADME, organism-based; set-up: dose 20 mg/kg, route oral, time infinity; details: in vivo
Method in brief: as §1

NCI-H1975 [11] = experiment: Antitumor activity against human NCI-H1975 cells xenografted in nude BALB/c mouse assessed as inhibition of tumor growth at 15 mg/kg, po QD for 15 days relative to control; assay type: functional; details: 360 h, read-out: TGI
Method in brief: (§2)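 H1975 cells were grown in RPMI1640 with 10% heat-inactivated FBS at 37 °C, 5% CO2, and passaged by trypsin-EDTA. 5x10^6 cells in 0.1 ml PBS were injected subcutaneously at the right flank of BALB/c nude mice. Oral QD dosing for 15 days began at a mean tumor size of 147 mm³, n = 5 per group.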

[12] = Clearance in rat at 5 mg/kg, iv; assay type: ADME, organism-based; details: in vivo
[13] = Toxicity in ICR mouse assessed as induction of skin rash at 100 mg/kg, po QD for 2 weeks; assay type: organism-based; details: in vivo, 336 h
[14] = Half life in rat at 5 mg/kg, iv; assay type: ADME, organism-based; details: in vivo
[15] = Toxicity in ICR mouse assessed as induction of fur loss in nose and abdomen area at 100 mg/kg, po QD for 2 weeks; assay type: organism-based; details: in vivo, 336 h
[16] = Volume of distribution at steady state in rat at 5 mg/kg, iv; assay type: ADME, organism-based; details: in vivo, read-out: Vdss
[17] = Cmax in rat at 20 mg/kg, po; assay type: ADME, organism-based; set-up: dose 20 mg/kg, route oral; details: in vivo
Method in brief: as §1

[18] = Toxicity in nude BALB/c mouse xenografted with human NCI-H1975 cells assessed as drug tolerability at 15 mg/kg, po QD for 15 days relative to control; assay type: organism-based; details: in vivo, 360 h
Method in brief: as §2

[19] = Toxicity in nude BALB/c mouse xenografted with human NCI-H1975 cells assessed as induction of body weight loss at 15 mg/kg, po QD for 15 days relative to control; assay type: organism-based; details: in vivo, 360 h
Method in brief: as §2

[20] = Tmax in rat at 20 mg/kg, po; assay type: ADME, organism-based; details: in vivo
Method in brief: as §1

[21] = Inhibition of GST-tagged human HER2 V777_G778insCG mutant mutant using poly(Glu, Tyr) 4:1 substrate incubated for 120 mins by kinase-Glo plus luminescent kinase assay
[22] = Inhibition of GST-tagged human EGFR D770GY mutant using poly(Glu, Tyr) 4:1 substrate incubated for 120 mins by kinase-Glo plus luminescent kinase assay
A-431 = experiment: Cytotoxicity in human A431 cells assessed as reduction in cell viability incubated for 96 hrs by MTS method; assay type: functional
[23] = target: Epidermal growth factor receptor (Homo sapiens, UniProt P00533, A763-Y764INSFHEA); experiment: Inhibition of GST-tagged human EGFR A763_Y764insFHEA mutant using poly(Glu, Tyr) 4:1 substrate incubated for 120 mins by kinase-Glo plus luminescent kinase assay
[24] = target: Epidermal growth factor receptor (Homo sapiens, UniProt P00533, D770-N771INSNPG); experiment: Inhibition of GST-tagged human EGFR D770_N771insNPG mutant using poly(Glu, Tyr) 4:1 substrate incubated for 120 mins by kinase-Glo plus luminescent kinase assay
Sequence of Epidermal growth factor receptor (Homo sapiens, UniProt P00533, D770-N771INSNPG) (P00533 whole entry, looked up, stated change not applied): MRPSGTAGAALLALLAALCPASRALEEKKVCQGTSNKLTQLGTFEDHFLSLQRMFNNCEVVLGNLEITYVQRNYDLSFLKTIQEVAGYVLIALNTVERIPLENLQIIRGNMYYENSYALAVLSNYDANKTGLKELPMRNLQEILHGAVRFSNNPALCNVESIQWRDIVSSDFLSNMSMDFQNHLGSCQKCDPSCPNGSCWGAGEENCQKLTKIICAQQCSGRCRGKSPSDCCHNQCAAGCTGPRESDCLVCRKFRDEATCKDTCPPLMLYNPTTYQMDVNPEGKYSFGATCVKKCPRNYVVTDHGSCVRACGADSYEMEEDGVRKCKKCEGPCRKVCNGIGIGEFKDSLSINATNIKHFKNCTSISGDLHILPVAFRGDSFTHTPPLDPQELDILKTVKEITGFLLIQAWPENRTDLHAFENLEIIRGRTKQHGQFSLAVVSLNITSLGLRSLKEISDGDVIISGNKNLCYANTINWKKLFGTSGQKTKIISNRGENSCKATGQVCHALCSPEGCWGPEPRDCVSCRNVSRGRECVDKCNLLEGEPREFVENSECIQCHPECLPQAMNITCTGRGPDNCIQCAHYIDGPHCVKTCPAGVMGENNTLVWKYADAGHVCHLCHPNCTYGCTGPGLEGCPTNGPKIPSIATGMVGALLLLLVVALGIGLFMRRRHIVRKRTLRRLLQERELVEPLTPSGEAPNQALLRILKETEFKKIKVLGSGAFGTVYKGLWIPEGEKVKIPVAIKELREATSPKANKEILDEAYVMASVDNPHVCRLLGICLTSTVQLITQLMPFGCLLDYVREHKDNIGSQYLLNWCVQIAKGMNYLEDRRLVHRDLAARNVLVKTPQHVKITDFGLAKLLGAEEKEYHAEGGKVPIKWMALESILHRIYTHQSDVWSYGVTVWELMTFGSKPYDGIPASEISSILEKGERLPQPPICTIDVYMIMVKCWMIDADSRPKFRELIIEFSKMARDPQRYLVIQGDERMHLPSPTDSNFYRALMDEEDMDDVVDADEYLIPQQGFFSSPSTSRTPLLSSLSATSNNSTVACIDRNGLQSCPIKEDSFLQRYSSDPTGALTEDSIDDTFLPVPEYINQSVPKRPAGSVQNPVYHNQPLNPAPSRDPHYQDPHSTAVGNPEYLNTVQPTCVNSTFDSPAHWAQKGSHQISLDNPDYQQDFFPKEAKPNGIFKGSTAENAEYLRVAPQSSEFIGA

Sequence of Epidermal growth factor receptor (Homo sapiens, UniProt P00533, L858R/T790M) (P00533 25-1210 T790M/L858R limits assumed): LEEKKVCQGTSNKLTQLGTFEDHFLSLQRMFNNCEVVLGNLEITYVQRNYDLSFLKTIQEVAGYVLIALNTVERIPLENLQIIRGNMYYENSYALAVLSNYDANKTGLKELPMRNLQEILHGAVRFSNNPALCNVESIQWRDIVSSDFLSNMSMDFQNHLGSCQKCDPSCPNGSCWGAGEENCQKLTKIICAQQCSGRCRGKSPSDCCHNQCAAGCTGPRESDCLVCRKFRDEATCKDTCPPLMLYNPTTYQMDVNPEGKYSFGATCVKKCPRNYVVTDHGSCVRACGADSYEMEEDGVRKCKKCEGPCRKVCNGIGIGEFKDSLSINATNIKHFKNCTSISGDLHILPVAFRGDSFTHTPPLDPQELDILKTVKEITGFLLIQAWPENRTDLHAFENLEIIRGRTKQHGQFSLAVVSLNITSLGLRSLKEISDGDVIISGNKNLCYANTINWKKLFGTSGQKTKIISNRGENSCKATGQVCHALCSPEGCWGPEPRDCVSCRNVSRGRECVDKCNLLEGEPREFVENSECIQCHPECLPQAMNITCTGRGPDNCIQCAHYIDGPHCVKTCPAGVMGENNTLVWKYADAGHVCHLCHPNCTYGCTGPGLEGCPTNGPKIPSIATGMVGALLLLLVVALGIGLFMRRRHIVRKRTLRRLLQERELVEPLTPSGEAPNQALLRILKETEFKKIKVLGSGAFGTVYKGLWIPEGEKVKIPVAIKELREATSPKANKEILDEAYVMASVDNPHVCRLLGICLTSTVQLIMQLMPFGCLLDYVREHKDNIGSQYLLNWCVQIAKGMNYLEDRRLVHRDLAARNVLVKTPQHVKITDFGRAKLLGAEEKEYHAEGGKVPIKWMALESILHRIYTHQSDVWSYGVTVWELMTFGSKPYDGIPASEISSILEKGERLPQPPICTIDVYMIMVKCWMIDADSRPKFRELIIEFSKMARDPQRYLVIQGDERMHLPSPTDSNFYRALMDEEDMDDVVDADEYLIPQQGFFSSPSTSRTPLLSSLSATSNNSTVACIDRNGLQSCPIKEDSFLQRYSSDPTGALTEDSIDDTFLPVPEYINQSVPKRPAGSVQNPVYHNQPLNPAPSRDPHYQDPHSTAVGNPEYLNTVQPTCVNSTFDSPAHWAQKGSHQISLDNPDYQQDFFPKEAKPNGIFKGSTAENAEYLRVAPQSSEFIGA
Sequence of Epidermal growth factor receptor (Homo sapiens, UniProt P00533) (P00533 whole entry): as the sequence (P00533 whole entry, looked up, stated change not applied) above
Sequence of Epidermal growth factor receptor (Homo sapiens, UniProt P00533, A763-Y764INSFHEA) (P00533 whole entry, looked up, stated change not applied): as above

SMILES	IC50 [1]	IC50 [3]	CC50 (NCI-H1975 [2]; Homo sapiens, NCI-H1975, 96 h)	CC50 (HCC827 [4]; Homo sapiens, HCC827, 96 h)	other results
CN(C)C/C=C/C(=O)Nc1cc2c(Nc3ccc(F)c(Cl)c3)ncnc2cc1O[C@H]1CCOC1 [AFATINIB]	–	–	224 nM	14 nM	bioavailability [5]: 15.9%; TGI (HCC827 [6]): Active; AUC(0-inf) [7]: 1060 ng·h/mL; Activity [8]: 5%; half-life [9]: 6 h; AUC(0-inf) [10]: 676 ng·h/mL; inhibition in vivo at 15 mg/kg (NCI-H1975 [11]): 65%; clearance [12]: 79.2 mL/min/kg; Activity [13]: Toxic; half-life [14]: 5.7 h; Activity [15]: Toxic; Vd [16]: 28.7 L/kg; Cmax [17]: 75.2 ng/mL; Activity [18]: Non-Toxic; Activity [19]: Non-Toxic; Tmax [20]: 4.2 h
C=CC(=O)N1CCC(Oc2cc3c(Nc4ccc(Cl)c(Cl)c4F)ncnc3cc2OC)CC1 [POZIOTINIB]	–	–	–	–	IC50 [21]: 0.206 nM; IC50 [22]: 0.082 nM; CC50 (A-431; Homo sapiens, A-431, 96 h): 31 nM
C=CC(=O)Nc1cccc(-c2c(Cl)sc3ncnc(N[C@H](CO)c4ccccc4)c23)c1	81 nM	1080 nM	8660 nM	51 nM	–
CN(C)C/C=C/C(=O)Nc1cccc(-c2c(-c3ccccc3)oc3ncnc(N[C@@H](CO)c4ccccc4)c23)c1	–	–	–	–	CC50 (HCC827 [4]): 1050 nM
C=CC(=O)Nc1cccc(-c2c(-c3ccccc3)sc3ncnc(N[C@H](CO)c4ccccc4)c23)c1	136 nM	650 nM	10700 nM	146 nM	IC50 [23]: 1.15 nM; IC50 [21]: 369 nM; IC50 [24]: 17.8 nM; IC50 [22]: 4.82 nM; CC50 (A-431; Homo sapiens, A-431, 96 h): > 20000 nM
C=CC(=O)Nc1cccc(-c2c(-c3ccccc3)oc3ncnc(N[C@H](C)c4ccccc4)c23)c1	117 nM	500 nM	4300 nM	58 nM	IC50 [23]: 0.214 nM; IC50 [21]: 8.13 nM; IC50 [24]: 1.48 nM; IC50 [22]: 0.641 nM; CC50 (A-431; Homo sapiens, A-431, 96 h): 449 nM
O=C(/C=C/CN1CCOCC1)Nc1cccc(-c2c(-c3ccccc3)oc3ncnc(N[C@H](CO)c4ccccc4)c23)c1	19 nM	283 nM	2830 nM	17 nM	–
C=CC(=O)Nc1cccc(-c2noc3ncnc(N[C@H](CO)c4ccccc4)c23)c1	416 nM	4630 nM	> 20000 nM	105 nM	–
C=CC(=O)Nc1cc(Nc2nccc(-c3cn(C)c4ccccc34)n2)c(OC)cc1N(C)CCN(C)C [OSIMERTINIB]	–	–	–	–	IC50 [21]: 3.31 nM; IC50 [22]: 0.858 nM; CC50 (A-431): […]
C=CS(=O)(=O)Nc1cccc(-c2c(-c3ccccc3)oc3ncnc(N[C@H](CO)c4ccccc4)c23)c1	3670 nM	2460 nM	7240 nM	2710 nM	–
C=CC(=O)Nc1cccc(-c2c(-c3ccccc3OC)oc3ncnc(N[C@H](CO)c4ccccc4)c23)c1	–	–	4080 nM	34 nM	IC50 [21]: 5.2 nM; IC50 [22]: 0.295 nM; CC50 (A-431; Homo sapiens, A-431, 96 h): > 8010 nM
C/C=C/C(=O)Nc1cccc(-c2c(-c3ccccc3)oc3ncnc(N[C@H](CO)c4ccccc4)c23)c1	239 nM	> 10000 nM	13200 nM	307 nM	–
C=CC(=O)Nc1cccc(-c2c(-c3ccccc3)oc3ncnc(N[C@@H](CO)c4ccccc4)c23)c1	–	–	–	–	CC50 (NCI-H1975 [2]): 13400 nM; CC50 (HCC827 [4]): 840 nM
CCOC(=O)/C=C/C(=O)Nc1cccc(-c2c(-c3ccccc3)oc3ncnc(N[C@H](CO)c4ccccc4)c23)c1	–	–	7010 nM	516 nM	–
C=CC(=O)Nc1cccc(-c2c(C)oc3ncnc(N[C@H](CO)c4ccccc4)c23)c1	62 nM	1320 nM	> 20000 nM	46 nM	–
C=CC(=O)Nc1cccc(-c2c(-c3ccccc3)oc3ncnc(N[C@H](CO)c4ccccc4)c23)c1	–	–	–	–	bioavailability [5]: 5.5%; AUC(0-inf) [7]: 1100 ng·h/mL; half-life [9]: 0.9 h; AUC(0-inf) [10]: 303 ng·h/mL; CC50 (NCI-H1975 [2]): 1260 nM; clearance [12]: 76.5 mL/min/kg; CC50 (HCC827 [4]): 24 nM; half-life [14]: 0.5 h; Vd [16]: 2.3 L/kg; Cmax [17]: 193 ng/mL; Tmax [20]: 1.2 h

More lines, main results first:

IC50 [1]	IC50 [3]	SMILES	CC50 (NCI-H1975 [2]; Homo sapiens, NCI-H1975, 96 h)	CC50 (HCC827 [4]; Homo sapiens, HCC827, 96 h)	other results
13 nM	117 nM	CCN(C/C=C/C(=O)Nc1cccc(-c2c(-c3ccccc3)oc3ncnc(N[C@H](CO)c4ccccc4)c23)c1)CCO	2410 nM	19 nM	–
64 nM	6370 nM	CC#CC(=O)Nc1cccc(-c2c(-c3ccccc3)oc3ncnc(N[C@H](CO)c4ccccc4)c23)c1	6740 nM	182 nM	–
> 10000 nM	> 10000 nM	CC(C)C/C=C/C(=O)Nc1cccc(-c2c(-c3ccccc3)oc3ncnc(N[C@H](CO)c4ccccc4)c23)c1	> 20000 nM	679 nM	–
3060 nM	> 10000 nM	O=C(O)/C=C/C(=O)Nc1cccc(-c2c(-c3ccccc3)oc3ncnc(N[C@H](CO)c4ccccc4)c23)c1	> 20000 nM	4120 nM	–
107 nM	1260 nM	C=CC(=O)Nc1cccc(-c2c(C)sc3ncnc(N[C@H](CO)c4ccccc4)c23)c1	12600 nM	35 nM	–
82 nM	2320 nM	C=CC(=O)Nc1cccc(-c2csc3ncnc(N[C@H](CO)c4ccccc4)c23)c1	> 20000 nM	56 nM	–
14 nM	131 nM	CCN(CC)C/C=C/C(=O)Nc1cccc(-c2c(-c3ccccc3)oc3ncnc(N[C@H](CO)c4ccccc4)c23)c1	2480 nM	62 nM	–
–	> 10000 nM	OC[C@@H](Nc1ncnc2oc(-c3ccccc3)c(-c3ccccc3)c12)c1ccccc1	–	518 nM	–
5000 nM	> 10000 nM	O=C(/C=C/c1ccccc1)Nc1cccc(-c2c(-c3ccccc3)oc3ncnc(N[C@H](CO)c4ccccc4)c23)c1	> 20000 nM	1780 nM	–
159 nM	> 10000 nM	C=CC(=O)Nc1cccc(-c2coc3ncnc(N[C@H](CO)c4ccccc4)c23)c1	> 20000 nM	744 nM	–

Reference: ChEMBL document CHEMBL4414600, “Discovery of a Furanopyrimidine-Based Epidermal Growth Factor Receptor Inhibitor (DBPR112) as a Clinical Candidate for the Treatment of Non-Small Cell Lung Cancer” (J Med Chem, 2019)
